Assay results published in ChEMBL document CHEMBL1148636, “Novel analogues of degarelix incorporating hydroxy-, methoxy-, and pegylated-urea moieties at positions 3, 5, 6 and the N-terminus. Part III” (J Med Chem, 2006).
≈ marks a conversion by molar mass, not a printed value. Calls of active or inactive are those of the source. The rule behind the calls is not given here. Numbered stars: 1 amine (or outer) side, 2 acyl side, 3 side chain; on linkers, the order of the positions; unused ones are H or OH. Square brackets hold non-standard residues; d marks the D form. Side chains are listed from the residue outwards. Peptide text beside a SMILES is read from it. * marks the point of attachment. dPhe(4-NHCONH2) = NC(=O)Nc1ccc(C[C@@H](N)C(=O)O)cc1; Dihydroorotyl(S) = O=C1C[C@@H](C(=O)*)NC(=O)N1; dPhe(4-NH2) = Nc1ccc(C[C@@H](N)C(=O)O)cc1; dPhe(4-Cl) = N[C@H](Cc1ccc(Cl)cc1)C(=O)O; Phe(4-NH2) = Nc1ccc(C[C@H](N)C(=O)O)cc1; d2Nal = N[C@H](Cc1ccc2ccccc2c1)C(=O)O; Lys(iPr) = CC(C)NCCCC[C@H](N)C(=O)O; NHCH2CH2OCH2CH2OEt = CCOCCOCCN*; d3Pal = N[C@H](Cc1cccnc1)C(=O)O; Methoxycarbamoyl = CONC(=O)*; CO = O=C([*:1])[*:2]

Columns and labels:
Rattus norvegicus [1] = test: Inhibition of GnRH-induced LH secretion in Sprague-Dawley rat at 50 ug, sc for 120 hrs; assay type: functional
Procedure, shortened: (§1)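 Male rats castrated ten days earlier (≥5 per group) injected sc with 50 μg peptide in 50 μL 5% mannitol (0.6% DMSO in the stock); vehicle controls run alongside. Tail-tip blood taken pre-dose and at 3, 72, 96, 120, 144, 168 and sometimes 192 h; plasma LH by RIA, all samples of one experiment in the same assay; >80% inhibition scored.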

Rattus norvegicus [2] = test: Antiovulatory activity in rat at 2 ug, sc; assay type: functional, organism-based
Procedure, shortened: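 Cycling rats (250-300 g) given peptide 2 μg in 200 μL saline or 5% DMSO in saline sc at noon on proestrus; scored as number of rats ovulating over total treated (8 per group).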

[3] = system: Mast cell (Rattus norvegicus); test: Histamine release in mast cells by ELISA
[4] = target: T1, Gonadotropin-releasing hormone receptor (Homo sapiens, UniProt P30968); test: Antagonist activity at human GnRH receptor expressed in HEK293 cells as inhibition of GnRH-induced LH secretion by reporter gene assay; assay type: functional, cell-based
T1 sequence (P30968 whole entry): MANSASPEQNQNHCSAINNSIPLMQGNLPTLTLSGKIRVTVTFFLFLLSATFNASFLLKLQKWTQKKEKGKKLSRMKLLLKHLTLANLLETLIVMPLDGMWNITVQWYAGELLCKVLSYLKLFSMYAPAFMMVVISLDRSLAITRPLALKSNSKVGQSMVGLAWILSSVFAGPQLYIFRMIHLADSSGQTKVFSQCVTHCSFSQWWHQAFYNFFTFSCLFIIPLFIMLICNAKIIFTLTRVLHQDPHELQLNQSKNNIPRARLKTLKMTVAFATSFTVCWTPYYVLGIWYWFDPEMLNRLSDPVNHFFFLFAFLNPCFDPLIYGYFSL
Procedure, shortened: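 HEK293 cells stably expressing cloned human GnRH receptor plus luciferase reporter under LH alpha subunit promoter; plated 5 × 10^4 cells/well, overnight 37 °C. Compounds in 1% DMSO, 11 half-log concentrations in duplicate, 10 min preincubation, then GnRH 1 nM final, ≥5 h at 37 °C; luminescence read. Percent of control fitted to IC50; geometric mean of ≥2 independent experiments.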

Rattus norvegicus [5] = test: Inhibition of GnRH-induced LH secretion in Sprague-Dawley rat at 50 ug, sc for 72 hrs; assay type: functional; procedure, shortened: as §1
Rattus norvegicus [6] = test: Inhibition of GnRH-induced LH secretion in Sprague-Dawley rat at 50 ug, sc for 3 hrs; assay type: functional; procedure, shortened: as §1
Rattus norvegicus [7] = test: Inhibition of GnRH-induced LH secretion in Sprague-Dawley rat at 50 ug, sc for 96 hrs; assay type: functional; procedure, shortened: as §1

Structure (SMILES)	EC50 [3] [µg/mL]	IC50 [4] [nM]	Inhibition (Rattus norvegicus [1]) [%]	Activity (Rattus norvegicus [2])	Inhibition (Rattus norvegicus [5]) [%]	Inhibition (Rattus norvegicus [6]) [%]	Inhibition (Rattus norvegicus [7]) [%]
CC(=O)N[C@H](Cc1ccc2ccccc2c1)C(=O)N[C@H](Cc1ccc(Cl)cc1)C(=O)N[C@H](Cc1cccnc1)C(=O)N[C@@H](CO)C(=O)N[C@@H](Cc1ccc(NC(=O)[C@@H]2CC(=O)NC(=O)N2)cc1)C(=O)N[C@H](Cc1ccc(NC(N)=O)cc1)C(=O)N[C@@H](CC(C)C)C(=O)N[C@@H](CCCCNC(C)C)C(=O)N1CCC[C@H]1C(=O)N[C@H](C)C(N)=O [DEGARELIX] (Ac-[d2Nal][dPhe(4-Cl)][d3Pal]S[Phe(4-NH2)](Dihydroorotyl(S))[dPhe(4-NHCONH2)]L[Lys(iPr)]P[dA]-NH2)	> 1000		>80	Active			
CCOCCOCCNC(=O)Nc1ccc(C[C@H](NC(=O)[C@H](CO)NC(=O)[C@@H](Cc2cccnc2)NC(=O)[C@@H](Cc2ccc(Cl)cc2)NC(=O)[C@@H](Cc2ccc3ccccc3c2)NC(C)=O)C(=O)N[C@H](Cc2ccc(NC(N)=O)cc2)C(=O)N[C@@H](CC(C)C)C(=O)N[C@@H](CCCCNC(C)C)C(=O)N2CCC[C@H]2C(=O)N[C@H](C)C(N)=O)cc1 (Ac-[d2Nal][dPhe(4-Cl)][d3Pal]S[Phe(4-NH2)]([CO-NHCH2CH2OCH2CH2OEt])[dPhe(4-NHCONH2)]L[Lys(iPr)]P[dA]-NH2)	910 (≈ 551 µM)			Active			
CCOCCOCCNC(=O)N[C@H](Cc1ccc2ccccc2c1)C(=O)N[C@H](Cc1ccc(Cl)cc1)C(=O)N[C@H](Cc1cccnc1)C(=O)N[C@@H](CO)C(=O)N[C@@H](Cc1ccc(NC(=O)NOC)cc1)C(=O)N[C@H](Cc1ccc(NC(N)=O)cc1)C(=O)N[C@@H](CC(C)C)C(=O)N[C@@H](CCCCNC(C)C)C(=O)N1CCC[C@H]1C(=O)N[C@H](C)C(N)=O	50.6 (≈ 30.1 µM)	2.98		Active			
CCOCCOCCNC(=O)N[C@H](Cc1ccc2ccccc2c1)C(=O)N[C@H](Cc1ccc(Cl)cc1)C(=O)N[C@H](Cc1cccnc1)C(=O)N[C@@H](CO)C(=O)N[C@@H](Cc1ccc(NC(=O)[C@@H]2CC(=O)NC(=O)N2)cc1)C(=O)N[C@H](Cc1ccc(NC(=O)NOC)cc1)C(=O)N[C@@H](CC(C)C)C(=O)N[C@@H](CCCCNC(C)C)C(=O)N1CCC[C@H]1C(=O)N[C@H](C)C(N)=O ({NHCH2CH2OCH2CH2OEt-CO}-[d2Nal][dPhe(4-Cl)][d3Pal]S[Phe(4-NH2)](Dihydroorotyl(S))[dPhe(4-NH2)](Methoxycarbamoyl)L[Lys(iPr)]P[dA]-NH2)		1.61				>80	
CCOCCOCCNC(=O)Nc1ccc(C[C@H](NC(=O)[C@H](CO)NC(=O)[C@@H](Cc2cccnc2)NC(=O)[C@@H](Cc2ccc(Cl)cc2)NC(=O)[C@@H](Cc2ccc3ccccc3c2)NC(=O)NCCOCCOCC)C(=O)N[C@H](Cc2ccc(NC(N)=O)cc2)C(=O)N[C@@H](CC(C)C)C(=O)N[C@@H](CCCCNC(C)C)C(=O)N2CCC[C@H]2C(=O)N[C@H](C)C(N)=O)cc1	> 1000	1.12		Active			

Further lines, with some results ahead:

EC50 [3] [µg/mL]	IC50 [4] [nM]	Structure (SMILES)	Inhibition (Rattus norvegicus [1]) [%]	Activity (Rattus norvegicus [2])	Inhibition (Rattus norvegicus [5]) [%]	Inhibition (Rattus norvegicus [6]) [%]	Inhibition (Rattus norvegicus [7]) [%]
	0.6	CONC(=O)Nc1ccc(C[C@H](NC(=O)[C@H](CO)NC(=O)[C@@H](Cc2cccnc2)NC(=O)[C@@H](Cc2ccc(Cl)cc2)NC(=O)[C@@H](Cc2ccc3ccccc3c2)NC(C)=O)C(=O)N[C@H](Cc2ccc(NC(N)=O)cc2)C(=O)N[C@@H](CC(C)C)C(=O)N[C@@H](CCCCNC(C)C)C(=O)N2CCC[C@H]2C(=O)N[C@H](C)C(N)=O)cc1 (Ac-[d2Nal][dPhe(4-Cl)][d3Pal]S[Phe(4-NH2)](Methoxycarbamoyl)[dPhe(4-NHCONH2)]L[Lys(iPr)]P[dA]-NH2)			>80		
46 (≈ 28.8 µM)	0.91	CONC(=O)Nc1ccc(C[C@H](NC(=O)[C@H](CO)NC(=O)[C@@H](Cc2cccnc2)NC(=O)[C@@H](Cc2ccc(Cl)cc2)NC(=O)[C@@H](Cc2ccc3ccccc3c2)NC(C)=O)C(=O)N[C@H](Cc2ccc(NC(=O)NOC)cc2)C(=O)N[C@@H](CC(C)C)C(=O)N[C@@H](CCCCNC(C)C)C(=O)N2CCC[C@H]2C(=O)N[C@H](C)C(N)=O)cc1		Active			
461 (≈ 301 µM)		CC(=O)Nc1ccc(C[C@H](NC(=O)[C@H](CO)NC(=O)[C@@H](Cc2cccnc2)NC(=O)[C@@H](Cc2ccc(Cl)cc2)NC(=O)[C@@H](Cc2ccc3ccccc3c2)NC(C)=O)C(=O)N[C@H](Cc2ccc(NC(C)=O)cc2)C(=O)N[C@@H](CC(C)C)C(=O)N[C@@H](CCCCNC(C)C)C(=O)N2CCC[C@H]2C(=O)N[C@H](C)C(N)=O)cc1 [ACYLINE]		Active			
43.1 (≈ 26.8 µM)	0.7	CONC(=O)Nc1ccc(C[C@@H](NC(=O)[C@H](Cc2ccc(NC(=O)NOC)cc2)N(C)C(=O)[C@H](CO)NC(=O)[C@@H](Cc2cccnc2)NC(=O)[C@@H](Cc2ccc(Cl)cc2)NC(=O)[C@@H](Cc2ccc3ccccc3c2)NC(C)=O)C(=O)N[C@@H](CC(C)C)C(=O)N[C@@H](CCCCNC(C)C)C(=O)N2CCC[C@H]2C(=O)N[C@H](C)C(N)=O)cc1		Active			
	0.51	CONC(=O)Nc1ccc(C[C@@H](NC(=O)[C@H](Cc2ccc(NC(=O)[C@@H]3CC(=O)NC(=O)N3)cc2)NC(=O)[C@H](CO)NC(=O)[C@@H](Cc2cccnc2)NC(=O)[C@@H](Cc2ccc(Cl)cc2)NC(=O)[C@@H](Cc2ccc3ccccc3c2)NC(C)=O)C(=O)N[C@@H](CC(C)C)C(=O)N[C@@H](CCCCNC(C)C)C(=O)N2CCC[C@H]2C(=O)N[C@H](C)C(N)=O)cc1 (Ac-[d2Nal][dPhe(4-Cl)][d3Pal]S[Phe(4-NH2)](Dihydroorotyl(S))[dPhe(4-NH2)](Methoxycarbamoyl)L[Lys(iPr)]P[dA]-NH2)					>80
